# UPR CHOP act: activators of apoptotic arm of unfolded protein response (CHOP) | CHO-CHOP luciferase reporter, UPR activation, luminescence; percent of tunicamycin response over DMSO baseline | activation, % at 10 µM | 330,000 compounds, 0.34% hits | AID 449763;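 active means at 10 µM dose, activation of 40% or more, normalized to positive control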;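 further: 100% = tunicamycin at 10 µg/mL and 0% = DMSO alone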
#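 Dosing – one dose, 10 µM in 0.5% DMSO · System – CHO-CHOP cells, stable luciferase reporter of PERK-eIF2a-CHOP signalling · Input – 500 cells/well · Control set – tunicamycin 10 µg/mL final as positive, DMSO-only wells as negative · Timing – 6 h compound treatment, 37 °C · Measure – % activation vs tunicamycin · Technique – luminescence read with Steady-Glo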
# CHOP inh: CHOP inhibition in unfolded protein response; inhibition, % at 10 µM; AID 2732; CHO-K1 CHOP-promoter luciferase, tunicamycin-induced, 15-18 h; 220,000 compounds, 3.8% hits;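 active means compounds that reduced the stress-induced luciferase reporter signal by more than about 70% of percent inhibition, limit read from the data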;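 further: 0% = tunicamycin plus vehicle and 100% = wells without tunicamycin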
# MPTP inh: permeability transition pore inhibition; inhibition, % at 10 µM; 360,000 compounds, 1.4% hits; isolated mouse mitochondria, Ca2+ swelling absorbance, 30 min; AID 602449;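 active means inhibition of 50% or more, scaled per plate between neutral and stimulator controls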;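 further: 0% = DMSO wells given calcium and 100% = 1 mM EGTA wells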
# UPR XBP1 act: adaptive UPR (XBP1) activation. CHO-XBP1 luciferase reporter, IRE1-XBP1 UPR activation, luminescence; percent of tunicamycin response, DMSO as zero. activation, % at 20 µM. 330,000 compounds, 0.33% hits;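 active means versus positive control, 20 µM dose yields 30% or more activation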;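 further: 100% = tunicamycin at 10 µg/mL and 0% = DMSO only wells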
#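 incubation = overnight seeding at 37 °C, 6 h compound treatment at 37 °C | assay system = CHO-XBP1 cells stably carrying IRE1-XBP1-driven luciferase reporter | input = 1000 cells per well | detection = luciferase luminescence | dosing = single point, 20 µM final compound, 1% DMSO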
# aDG glyco up: alpha-DG glycosylation activation; Pro5-aDG cells, alpha-DG glycosylation AlphaScreen (IIH6); 0% Pro5, 100% B10-LARGE cell signal; activation, % at 10 µM; 360,000 compounds, 0.22% hits;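 active means activation of at least 8% versus controls, or a plate z-score of at least 8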;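 further: Pro5 are CHO cells carrying HIG-tagged alpha-DG that lacks glycosylation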
# NR3A LBD binder: NR3A (human) ligand-binding domain modulation; NR3A LBD differential scanning fluorimetry, Tm shift; 0% = protein alone, 100% = glycine-bound protein; AID 1259313; 340,000 compounds, 2.5% hits; Tm shift relative to glycine control, % at 25 µM;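 active means melting temperature shift of at least 10% of the positive control shift, at one fixed dose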
# An asterisk follows results filed as active; x = not tested or not shown. The list is not random: actives were taken first. Their share in the collection is about 5.6%.
SMILES,UPR CHOP act,CHOP inh,MPTP inh,UPR XBP1 act,aDG glyco up,NR3A LBD binder
COC(=O)C1=C(C(=O)OC)SC2(S1)C(C(=O)OC)=C(C(=O)OC)Sc1c2ssc1=O,x,x,-3,x,0,25*
CC1(CCl)CN1S(=O)(=O)c1ccccc1 (stereo not drawn),-2,25,2,1,0,0
CC(=O)C1CCC2C3CCC4CC(O)CCC4(C)C3CCC12C (stereo not drawn),2,x,0,0,0,14*
Nc1c(C(=O)NC2CCCC2)c2nc3ccccc3nc2n1CC1CCCO1 (stereo not drawn),1,76*,4,2,0,-9
CCOC(=O)C(O)(c1ccc(N(C)C(=O)c2ccc(Cl)c(Cl)c2)cc1)C(F)(F)F (stereo not drawn),2,37,-1,-3,0,-8
C=C(C=O)C[C@@H]1C[C@H](O)C2OC3C[C@]4(C)OC5/C=C\CC6OC7C(CC=CCC6OC5CCCC4OC3CC2O1)OC1CC2OC3CC(=O)OC3C[C@@H](C)C[C@@]2(C)OC1C[C@@H]7C (stereo partly drawn),-9,107*,x,-9,x,9
CCCCn1c(=O)c(C(=O)Nc2ncccc2C)c(O)c2ccccc21,2,x,-1,2,0,-6
O=C1C(=O)c2cccc3cccc1c23,4,55,0,19,0,-1
O=C(Nc1ccc(F)cc1)c1c(O)c2c(n(Cc3ccccc3)c1=O)CCCC2,0,-21,-2,3,0,11*
Oc1ccc2c3c1O[C@H]1[C@@H](O)CC[C@@]4(O)C(C2)N(CC2CCC2)CCC314 (stereo partly drawn),x,-8,x,x,x,x
COC(=O)C1=C(c2ccc(OC(F)(F)F)cc2)C[C@@H]2CC[C@H]1N2C(=O)NCCOc1ccccc1Cl,0,x,-1,0,0,-14
C=CCCC1(C2=CCCCC2)C(=O)NC(=O)NC1=O,x,x,0,x,0,15*
CN(C)c1nc(OCCNC(=O)COc2ccc(Cl)cc2Cl)nc(N2CCCCC2)n1,2,94*,-2,0,0,-2
COCCCn1c(N)c(C(=O)OCCOC)c2nc3ccccc3nc21,0,-19,-2,3,0,0
CC(C)=CCc1c(O)cc2c(c1O)C(=O)CC(c1ccc(O)cc1)O2 (stereo not drawn),-1,77*,4,-1,0,26*
Cc1ccsc1/C=C1\C(=O)NC(=S)N(C)C1=O,176*,x,9,29,0,-3
O=C1NC(=S)N(C2CC2)C(=O)/C1=C/c1ccc2c(c1)CCN2CCCCl,x,-34,18,x,0,-10
COC(=O)C1=C(c2cc3ccccc3o2)C[C@@H]2CC[C@H]1N2C(=O)NCc1ccc(C(F)(F)F)cc1,1,x,1,-3,0,-12
CN1CCN(c2ccc(S(=O)(=O)C(F)(F)F)cc2[N+](=O)[O-])CC1,3,11,0,2,0,15*
CCOC(=O)c1c(N)n(CCCOC(=O)c2ccco2)c2nc3ccccc3nc12,2,x,-1,-2,14*,-3
CC1CCC(C(C)C)C(OC(=O)Cn2c(COc3ccccc3)[n+](C)c3ccccc32)C1 (stereo not drawn),2,92*,39,23,0,-3
Cc1ccc(OCCOc2cccc(C=C3C(=O)NC(=O)NC3=O)c2)c(C)c1,-7,x,-2,-7,0,3
Cc1cc(N(CCCl)CCCl)ccc1C=NNC(=O)Cc1cc(=O)oc2cc(O)ccc12,x,x,1,x,1,11*
C[C@H]1CCC/C=C/C2C[C@H](O)CC2[C@H](O)/C=C/C(=O)O1 (stereo partly drawn),107*,x,0,14,0,0
CCn1nc(-c2ccccc2)nc2c(=O)n(C)c(=O)nc1-2,-7,108*,3,-10,0,-3
SMILES,UPR CHOP act,CHOP inh,MPTP inh,UPR XBP1 act,aDG glyco up,NR3A LBD binder
C=C1C(=O)O[C@@H]2C[C@@H](C)[C@@H]3C=CC(=O)[C@@]3(C)[C@@H](OC(=O)CC(=O)O[C@H]3[C@@H]4C(=C)C(=O)O[C@@H]4C[C@@H](C)[C@@H]4C=CC(=O)[C@]43C)[C@H]12,-9,108*,-2,-9,0,-2
CC(C)OP(=O)(OC(C)C)C(NCc1ccccc1)c1ccccc1 (stereo not drawn),1,6,-1,1,0,0
COc1cc(/C=C2\C(=O)NC(=O)N(c3ccccc3)C2=O)cc(OC)c1O,0,53,3,0,0,11*
COc1ccc(/C=C/C(=O)c2c(O)n(CCC3=CCCCC3)c(=O)[nH]c2=O)cc1,0,81*,-3,2,0,1
N#CC1=C(N)Oc2c(c(=O)oc3ccccc23)C1c1cccnc1 (stereo not drawn),1,5,-2,-2,0,-2
CC1N=C(c2ccccc2)c2cc(Br)ccc2NC1=O (stereo not drawn),2,x,3,-2,0,0
CCCC1CCCCC12C(=O)NC(=O)NC2=O (stereo not drawn),x,x,-1,x,0,-3
COC(=O)c1ccc(NC(=O)CSc2nc3ccc(N4C(=O)C5C6C=CC(C6)C5C4=O)cc3s2)cc1 (stereo not drawn),7,3,6,-1,0,12*
COc1cc(Br)cc(CN2CCN(C)CC2)c1O,0,12,0,-2,0,11*
COc1ccc(CNC(=O)CCC(=O)N2C[C@H]3C[C@H](C2)c2cccc(=O)n2C3)cc1,-1,x,-3,-2,0,0
CCOc1ccc(N2C(=O)/C(=C/c3ccc(C)o3)C(=O)NC2=S)cc1,1,x,-1,-2,0,-3
COC(=O)C1=C(c2ccc3ccccc3c2)C[C@@H]2CC[C@H]1N2C(=O)NC1CCCCC1,0,x,0,1,0,-1
CCCCn1c(O)c(C(C)=Nc2cccc(C(=O)O)c2)c(=O)[nH]c1=O,-1,0,4,-3,0,-3
Cc1cc(OC(=O)N(C)C)nc(-c2ccc(C)c(Cl)c2)n1,3,-15,2,-1,0,1
CNC(=O)Oc1cccc(-c2cn3cc(Cl)ccc3n2)c1,3,2,-5,-2,0,-1
NC1CC1c1ccccc1 (stereo not drawn),x,0,x,x,x,x
CCOP(=O)(OCC)C(NC(=O)CC(C)C)C(Cl)(Cl)Cl (stereo not drawn),-2,71*,2,-1,0,0
C/C=C1\NC(=O)[C@@H](NC(=O)[C@H](CCc2ccc(O)cc2)NC(=O)[C@H](C)NC(=O)[C@H](O)CO)[C@@H](C)OC(=O)[C@H](C(C)C)NC(=O)[C@H](Cc2ccc(O)cc2)N(C)C(=O)[C@H](Cc2ccccc2)N2C(=O)C(CC[C@H]2O)NC1=O (stereo partly drawn),0,x,0,-4,0,2
CNc1cc(Cl)c2nonc2c1[N+](=O)[O-],x,107*,-1,x,-1,2
O=C(Nc1cccnc1)c1c(O)c2c(n(Cc3ccccc3)c1=O)CCCC2,-1,57,-3,0,0,1
COc1cc(/C=C2\C(=O)NC(=O)N(c3ccccc3)C2=O)c([N+](=O)[O-])cc1OC,x,16,1,x,0,-5
O=C(COc1ccc(Br)cc1)N1CCN(C2CCCC2)CC1,1,-26,0,0,2,1
CC/C(=N\N1CCCCCC1)c1c(O)n(-c2ccc(C)cc2)c(=O)[nH]c1=O,6,24,0,-3,0,21*
COc1ccc(Oc2cc(NC(=O)c3nn(C)cc3[N+](=O)[O-])cc([N+](=O)[O-])c2)cc1,17,-54,0,2,-1,15*
CN1CCN(c2ccc([N+](=O)[O-])c3no[n+]([O-])c23)CC1,x,107*,15,x,0,-1
C[C@]12CC[C@H](O)CC1=CCC1C2CC[C@@]2(C)C1C[C@@H]1CC(=O)O[C@@H]12 (stereo partly drawn),0,x,3,1,0,1
